Reference: ChEMBL document CHEMBL4177555, “Mycobacterium tuberculosis lysine-ɛ-aminotransferase a potential target in dormancy: Benzothiazole based inhibitors” (Bioorg Med Chem, 2017)
≈ marks a conversion by molar mass, not a printed value. Calls of active or inactive are those of the source. The rule behind the calls is not given here.

Legend:
[1] = target: T1, L-lysine-epsilon aminotransferase (Mycobacterium tuberculosis, UniProt P9WQ77); assay: Inhibition of Mycobacterium tuberculosis LAT using L-lysine as substrate by spectroscopic method
T1 sequence (P9WQ77 whole entry): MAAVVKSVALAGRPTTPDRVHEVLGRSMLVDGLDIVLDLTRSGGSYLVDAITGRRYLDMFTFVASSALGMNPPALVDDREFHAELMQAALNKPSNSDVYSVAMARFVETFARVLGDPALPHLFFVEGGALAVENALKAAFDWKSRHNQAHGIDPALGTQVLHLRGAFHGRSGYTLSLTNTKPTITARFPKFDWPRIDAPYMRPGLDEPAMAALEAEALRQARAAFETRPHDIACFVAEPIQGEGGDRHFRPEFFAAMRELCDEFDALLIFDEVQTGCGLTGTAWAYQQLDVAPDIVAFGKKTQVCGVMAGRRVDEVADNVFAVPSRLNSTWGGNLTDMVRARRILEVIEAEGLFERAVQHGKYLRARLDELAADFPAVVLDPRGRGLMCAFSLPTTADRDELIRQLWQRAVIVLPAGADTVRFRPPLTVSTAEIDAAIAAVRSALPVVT
Outline: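 Purified recombinant MTB LAT incubated 1 h at 37 °C in 200 mM phosphate pH 7.2 with 1.5 mM L-lysine, 1.5 mM α-ketoglutarate and 15 µM pyridoxal 5-phosphate, with compounds at several concentrations. Stopped with 10% TCA in ethanol. Products read as o-aminobenzaldehyde adduct at 465 nm and at 280 nm.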

[2] = Growth inhibition of mouse RAW264.7 cells at 50 ug/ml after 48 hrs by MTT assay relative to control; assay type: cell-based; details: read-out: GI
Outline: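 RAW 264.7 mouse macrophages exposed to compound at 50 µg/ml for 48 h. Viability read as MTT conversion to formazan.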

[3] = tested on: Mycobacterium tuberculosis; assay: Antibacterial activity against replicative stage Mycobacterium tuberculosis H37Rv after 7 days by MABA; assay type: functional; details: 168 h
Outline: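 MABA run in duplicate. H37Rv from fresh LJ medium grown in 7H9/OADC at 37 °C to McFarland no.1, then diluted 1:25 as inoculum. Compounds tested in serial dilutions. After 7 days, alamar blue/Tween 80 (1:1) added and plates re-incubated overnight.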

[4] = tested on: Mycobacterium tuberculosis; assay: Antibacterial activity against Mycobacterium tuberculosis H37Rv nutrient starvation model assessed as log reduction in bacterial colonies at 10 ug/ml measured after 7 days by MPN assay; assay type: functional
Outline: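 H37Rv grown in 7H9/OADC to OD 0.8–1.0, washed twice, then held in PBS in sealed bottles at 37 °C for 6 weeks. Starved aliquots exposed to compound at 10 µg/ml for 7 days. Persisters enumerated by MPN assay.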

[5] = tested on: Mycobacterium tuberculosis; assay: Antibacterial activity against non-replicative stage Mycobacterium tuberculosis H37Rv; assay type: functional, organism-based
[6] = tested on: Mycobacterium tuberculosis; assay: Antibiofilm activity against Mycobacterium tuberculosis assessed as log reduction in bacterial count at 10 ug/ml measured after 7 days by MPN assay; assay type: functional
Outline: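 MTB inoculated 1:100 in Sauton's medium, sealed and grown 5 weeks at 37 °C to form a mature biofilm. Compound added to the medium (n=4) for 7 days. Tween-80 0.1% added, cells washed in PBS/10% glycerol/0.05% Tween-80 and homogenised. Persisters compared with solvent control by MPN assay.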

Mycobacterium marinum [7] = assay: Antibacterial activity against Mycobacterium marinum ATCC BAA-535 infected in Zebra fish assessed as log reduction in bacterial counts at 5 mg/kg, po administered for 7 days by MPN assay; assay type: functional
Outline: (§1)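 Adult zebrafish (n=6 per group) infected intraperitoneally with M. marinum ATCC BAA-535 grown at 30 °C in 7H9 broth (about 0.75 million bacteria). From day 7 after infection, drug given orally by micropipette for 7 days. Fish then homogenised, tissue taken up in 7H9 broth, and bacterial counts read by MPN assay.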

[8] = tested on: Mycobacterium tuberculosis; assay: Antibacterial activity against Mycobacterium tuberculosis H37Rv infected in 3D culture of human PBMC assessed as colony forming units treated for 4 days measured after 3 days; assay type: functional
Outline: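 PBMCs at 5x10^5 cells/well in collagen–fibronectin ECM (pH 7.0), infected with H37Rv at MOI 0.1, grown in RPMI with 20% human serum at 37 °C/CO2. Granulomas treated 4 days, then with or without Rif for 3 more days. Collagenase release, Triton X-100 lysis, 7H10 plating, cfu counted after 4 weeks.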

Mycobacterium marinum [9] = assay: Antibacterial activity against Mycobacterium marinum ATCC BAA-535 infected in Zebra fish assessed as log reduction in bacterial counts at 10 mg/kg, po administered for 7 days by MPN assay; assay type: functional; outline: as §1

Row | Compound | IC50 [1] [µM] | inhibition at 48 h, 50 ug/ml [2] [%] | MIC [3] [µM] | log(activity) [4] | Activity [5] | log(activity) [6] | log(activity) (Mycobacterium marinum [7]) | Activity [8] [×10⁵ CFU] | log(activity) (Mycobacterium marinum [9])
1 | N#C/C(=C\c1ccc(O)cc1)c1nc2ccccc2s1 | 10.4 | 2.26 | > 89.9 | – | – | – | – | – | –
2 | COc1cc(/C=C(\C#N)c2nc3ccccc3s2)cc(OC)c1OC | 64.9 | 12.6 | > 71 | – | – | – | – | – | –
3 | N#C/C(=C\c1ccc(OCc2ccccc2)cc1)c1nc2ccccc2s1 | 47.9 | 22.8 | 68 (≈ 25 µg/mL) | – | – | – | – | – | –
4 | N#C/C(=C\c1ccc([N+](=O)[O-])o1)c1nc2ccccc2s1 | 19.6 | 19.6 | > 84.2 | 2.8 | – | – | – | – | –
5 | N#C/C(=C\c1ccc(OCC(=O)O)cc1)c1nc2ccccc2s1 | 3.08 | 12.7 | 4.64 (≈ 1.56 µg/mL) | 2.8 | Active | – | – | – | –
6 | N#C/C(=C\c1ccc(-c2cc(C(=O)O)cc(C(=O)O)c2)o1)c1nc2ccccc2s1 | 1.15 | 14.4 | 60.1 (≈ 25 µg/mL) | 2.8 | – | – | – | – | –
7 | N#C/C(=C\c1ccc(-c2cccc(C(=O)O)c2)s1)c1nc2ccccc2s1 | 5.73 | 18.9 | 64.4 (≈ 25 µg/mL) | 2.9 | – | 2.1 | – | – | –
8 | N#C/C(=C\c1ccc(F)cc1)c1nc2ccccc2s1 | 4.11 | 10.6 | 89.3 (≈ 25 µg/mL) | – | – | – | – | – | –
9 | N#C/C(=C\c1ccc([N+](=O)[O-])s1)c1nc2ccccc2s1 | 54.8 | 60.3 | > 79.9 | – | – | – | – | – | –
10 | N#C/C(=C\c1ccc[nH]1)c1nc2ccccc2s1 | 17 | 56.4 | > 99.6 | – | – | – | – | – | –
11 | NNC(=O)c1ccncc1 [ISONIAZID] | – | 93.2 | 0.4 (≈ 0.0549 µg/mL) | 1.2 | – | 1.9 | 2.8 | – | –
12 | N#C/C(=C\c1cccs1)c1nc2ccccc2s1 | 92.6 | 17.3 | > 93.3 | – | – | – | – | – | –
13 | COc1cc(/C=C(\C#N)c2nc3ccccc3s2)ccc1O | 7.83 | 34.8 | 20.3 (≈ 6.26 µg/mL) | – | – | – | – | – | –
14 | CO[C@H]1/C=C/O[C@@]2(C)Oc3c(C)c(O)c4c(O)c(c(/C=N/N5CCN(C)CC5)c(O)c4c3C2=O)NC(=O)/C(C)=C\C=C\[C@H](C)[C@H](O)[C@@H](C)[C@@H](O)[C@@H](C)[C@H](OC(C)=O)[C@@H]1C [RIFAMPIN] | – | 23.5 | 0.5 (≈ 0.411 µg/mL) | 1.3 | – | 2 | – | 3.3 | –
15 | N#C/C(=C\c1ccco1)c1nc2ccccc2s1 | 16.2 | 47.3 | 49.6 (≈ 12.5 µg/mL) | – | – | – | – | – | –
16 | N#C/C(=C\c1ccc(O)cc1O)c1nc2ccccc2s1 | 23.2 | 45.7 | 10.6 (≈ 3.12 µg/mL) | – | – | – | – | – | –
17 | COc1c(N2C[C@@H]3CCCN[C@@H]3C2)c(F)cc2c(=O)c(C(=O)O)cn(C3CC3)c12 [MOXIFLOXACIN] | – | – | – | 2.2 | – | 1.8 | – | – | 2.7
18 | N#C/C(=C\c1c[nH]c2ccccc12)c1nc2ccccc2s1 | 37.9 | 45.7 | > 83.1 | – | – | – | – | – | –
19 | N#C/C(=C\c1ccc(-c2ccc(C(=O)O)cc2)s1)c1nc2ccccc2s1 | 6.72 | 5.64 | 2.01 (≈ 0.781 µg/mL) | – | Active | – | – | – | –
20 | N#C/C(=C\c1ccc(-c2cccc(C(=O)O)c2)o1)c1nc2ccccc2s1 | 3.74 | 3.12 | > 67.2 | – | – | – | – | – | –
21 | N#C/C(=C\c1ccc(-c2ccc(C(=O)O)cc2)o1)c1nc2ccccc2s1 | 14.1 | 15.2 | > 67.2 | – | – | – | – | – | –
22 | N#C/C(=C\c1ccc2c(c1)OCO2)c1nc2ccccc2s1 | 66 | 45.7 | 81.7 (≈ 25 µg/mL) | – | – | – | – | – | –
23 | N#C/C(=C\c1ccccc1OCC(=O)O)c1nc2ccccc2s1 | 53.8 | 52.3 | 2.32 (≈ 0.78 µg/mL) | – | – | – | – | – | –
24 | COc1ccc(/C=C(\C#N)c2nc3ccccc3s2)cc1OC | 61.4 | 32.5 | > 77.6 | – | – | – | – | – | –
